What was measured:
HCT-116 [1] = experiment: Antiproliferative activity against human HCT116 cells at 5 uM after 72 hrs by MTT assay relative to control; assay type: functional; conditions: HCT-116, 72 h
Method in brief: (§1)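 HCT116 cells were grown in DMEM and Ramos cells in RPMI 1640, each with 10% FBS and penicillin/streptomycin, at 37 °C in 5% CO2. Log-phase cells were seeded at 10000-15000 per well and dosed after 24 h at 5 or 0.5 μM for 72 h. MTT was added for 1-3 h, followed by 20% SDS overnight, and A570 was read. Percent inhibition is relative to untreated control, as the mean of at least two experiments.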

HCT-116 [2] = experiment: Antiproliferative activity against human HCT116 cells at 0.5 uM after 72 hrs by MTT assay relative to control; assay type: functional; conditions: HCT-116, 72 h; method in brief: as §1
[3] = target: Serine/threonine-protein kinase mTOR (Homo sapiens, UniProt P42345); experiment: Inhibition of recombinant N-terminal FLAG-tagged human mTOR (1362 to end residues) at 500 nM using ULight-4E-BP1 (Thr37/46) peptide as substrate after 1 hr by fluorescence assay relative to control
Ramos [4] = experiment: Antiproliferative activity against human Ramos cells at 0.5 uM after 72 hrs by MTT assay relative to control; assay type: functional; method in brief: as §1
[5] = target: PI3-kinase p110-alpha/p85-alpha (Homo sapiens) (UniProt P27986+P42336); experiment: Inhibition of recombinant human full length N-terminal His-tagged/untagged p110alpha/p85alpha expressed in baculovirus expression system at 500 nM using PIP2 as substrate after 1 hr by Kinase-Glo reagent-based assay relative to control
Ramos [6] = experiment: Antiproliferative activity against human Ramos cells at 5 uM after 72 hrs by MTT assay relative to control; assay type: functional; method in brief: as §1
OCI-AML2 = experiment: Antiproliferative activity against human OCI-AML2 cells after 72 hrs by MTT assay; assay type: functional, cell-based; conditions: OCI-AML2, 72 h
Raji = experiment: Antiproliferative activity against human Raji cells after 72 hrs by MTT assay; assay type: functional, cell-based
Method in brief: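 Log-phase cells were plated at 10000-15000 per well and exposed to serial concentrations after 24 h for 72 h. Read-out was MTT for 1-3 h, then 20% SDS overnight and absorbance at 570 nm. IC50 was calculated from growth versus untreated control, as mean ± SEM of at least three independent experiments.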

MM1.S = experiment: Antiproliferative activity against human MM1S cells after 72 hrs by MTT assay; assay type: functional, cell-based
MV4-11 = experiment: Antiproliferative activity against human MV4-11 cells after 72 hrs by MTT assay; assay type: functional, cell-based; conditions: MV4-11, 72 h
OCI-AML-3 = experiment: Antiproliferative activity against human OCI-AML3 cells after 72 hrs by MTT assay; assay type: functional, cell-based; conditions: OCI-AML-3, 72 h
HCT-116 [7] = experiment: Antiproliferative activity against human HCT116 cells after 72 hrs by MTT assay; assay type: functional, cell-based; conditions: HCT-116, 72 h
MCF7 = experiment: Antiproliferative activity against human MCF7 cells after 72 hrs by MTT assay; assay type: functional, cell-based; conditions: MCF7, 72 h

SMILES	inhibition [3]	inhibition [5]	IC50 (OCI-AML2)	IC50 (Raji)	IC50 (MM1.S)	IC50 (MV4-11)	IC50 (OCI-AML-3)	IC50 (HCT-116 [7])	IC50 (MCF7)	inhibition at 5 µM (HCT-116 [1])	inhibition at 0.5 µM (HCT-116 [2])	inhibition at 0.5 µM (Ramos [4])	inhibition at 5 µM (Ramos [6])
O=C(CCCCCCCn1ncc2c(N3CCOCC3)nc(N3CCOCC3)nc21)NO	4.4%	-1.2%								71.8%	13.8%	26.9%	99.1%
CN1CCN(c2nc(N3CCOCC3)c3cnn(CCCCCCC(=O)NO)c3n2)CC1	-0.4%	-6.2%								80.3%	59.9%	90.1%	99.5%
O=C(CCCCn1ncc2c(N3CCOCC3)nc(N3CCOCC3)nc21)NO	-5.4%	15%								55.8%	22.6%	33.3%	60.2%
O=C(Cn1ncc2c(N3CCOCC3)nc(N3CCOCC3)nc21)NO		5.9%								18.1%	3.5%	1.1%	12.4%
O=C(CCCCCn1ncc2c(N3CCOCC3)nc(N3CCOCC3)nc21)NO	-4.2%	1%								92.1%	62.4%	69.2%	94.6%
O=C(CCCn1ncc2c(N3CCOCC3)nc(N3CCOCC3)nc21)NO	21%	17%								30.1%	15.7%	20.5%	39.6%
O=C(CCn1ncc2c(N3CCOCC3)nc(N3CCOCC3)nc21)NO	-5%	11%								22.4%	6.3%	8.5%	15.7%
CN1CCN(c2nc(N3CCOCC3)c3cnn(CCCCCC(=O)NO)c3n2)CC1	-1.7%	1.5%								56.9%	10.2%	91.2%	99.5%
O=C(CCCCCCn1ncc2c(N3CCOCC3)nc(N3CCOCC3)nc21)NO	2.2%	4.5%		159 nM	192 nM			89.9 nM	372 nM	95.2%	92.9%	91%	97.4%
O=C(/C=C/c1ccc(Cn2ncc3c(N4CCOCC4)nc(N4CCOCC4)nc32)cc1)NO	-5.4%	-3%								59.5%	12%	16.8%	98.2%

Now from value to compound, other results behind:

inhibition [3]	inhibition [5]	IC50 (OCI-AML2)	IC50 (Raji)	IC50 (MM1.S)	IC50 (MV4-11)	IC50 (OCI-AML-3)	IC50 (HCT-116 [7])	IC50 (MCF7)	SMILES	inhibition at 5 µM (HCT-116 [1])	inhibition at 0.5 µM (HCT-116 [2])	inhibition at 0.5 µM (Ramos [4])	inhibition at 5 µM (Ramos [6])
		29 nM	14.6 nM	27.8 nM	12.6 nM	30.1 nM	100 nM		O=C(CCCCCCn1ncc2c(N3CCOCC3)nc(-c3ccc(NC(=O)N4CCOCC4)cc3)nc21)NO				
		32.8 nM	127 nM	126 nM	26.5 nM	40.1 nM	111 nM		O=C(CCCCCCn1ncc2c(N3CCOCC3)nc(-c3ccc(NC(=O)N4CCNCC4)cc3)nc21)NO				
		9.71 nM	19.1 nM	15.3 nM	18.3 nM	8.79 nM	33.9 nM		CCCCNC(=O)Nc1ccc(-c2nc(N3CCOCC3)c3cnn(CCCCCCC(=O)NO)c3n2)cc1				
		18.4 nM	19.7 nM	11.8 nM	10.4 nM	16.3 nM	61.9 nM		CCNC(=O)Nc1ccc(-c2nc(N3CCOCC3)c3cnn(CCCCCCC(=O)NO)c3n2)cc1				
		16.9 nM	148 nM	39.2 nM	13.9 nM	15 nM	68 nM		O=C(CCCCCCn1ncc2c(N3CCOCC3)nc(-c3ccc(NC(=O)N4CCSCC4)cc3)nc21)NO				

From ChEMBL document CHEMBL4411315, “Discovery of Novel Dual Histone Deacetylase and Mammalian Target of Rapamycin Target Inhibitors as a Promising Strategy for Cancer Therapy” (J Med Chem, 2019)
